Assay results reported in ChEMBL document CHEMBL1140903, “Reactions of functionalized sulfonamides: application to lowering the lipophilicity of cytosolic phospholipase A2alpha inhibitors” (J Med Chem, 2009).

What was measured:
[1] = biological target: T1, Cytosolic phospholipase A2 (Homo sapiens, UniProt P47712); experiment: Inhibition of human cytosolic PLA2alpha by GLU micelle assay
T1 sequence (P47712 whole entry): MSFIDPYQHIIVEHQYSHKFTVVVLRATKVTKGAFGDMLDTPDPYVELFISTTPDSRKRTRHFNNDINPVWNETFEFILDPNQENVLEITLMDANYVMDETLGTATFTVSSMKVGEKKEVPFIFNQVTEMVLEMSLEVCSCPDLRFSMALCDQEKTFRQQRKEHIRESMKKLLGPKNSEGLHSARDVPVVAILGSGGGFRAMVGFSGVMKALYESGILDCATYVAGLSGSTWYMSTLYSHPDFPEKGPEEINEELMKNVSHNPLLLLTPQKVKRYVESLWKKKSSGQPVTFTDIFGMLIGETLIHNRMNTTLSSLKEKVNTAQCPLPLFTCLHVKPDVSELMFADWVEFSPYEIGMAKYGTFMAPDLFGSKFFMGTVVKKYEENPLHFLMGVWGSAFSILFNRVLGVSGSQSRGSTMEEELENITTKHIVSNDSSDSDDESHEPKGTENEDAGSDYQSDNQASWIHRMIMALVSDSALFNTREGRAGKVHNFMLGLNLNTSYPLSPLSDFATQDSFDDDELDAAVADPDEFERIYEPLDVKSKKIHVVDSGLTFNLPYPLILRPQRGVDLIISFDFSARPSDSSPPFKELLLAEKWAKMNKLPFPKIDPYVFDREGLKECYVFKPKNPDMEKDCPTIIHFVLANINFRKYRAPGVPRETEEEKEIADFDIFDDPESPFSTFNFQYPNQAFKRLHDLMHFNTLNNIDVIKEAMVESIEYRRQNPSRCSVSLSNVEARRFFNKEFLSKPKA
Summary of the method: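 Purified human cPLA2α with the substrate 7-hydroxycoumarinyl-γ-linolenate (GLU), presented in micelles containing a high concentration of detergent and lipid. IC50 is taken from at least two runs, each run the mean of duplicate assays.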

Blood = experiment: Inhibition of A23187-induced TBX2 release in Sprague-Dawley rat whole blood; type: functional, tissue-based
Summary of the method: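 Rat whole blood is stimulated with calcium ionophore A23187, and thromboxane B2 is the read-out (cPLA2α- and COX-1-dependent). IC50 is taken from at least two runs, each run the mean of triplicate assays.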

COc1ccc(OC)c(SCS(=O)(=O)NCCc2c(CCOc3ccc(C(=O)O)cc3)c3cc(Cl)ccc3n2C(c2ccccc2)c2ccccc2)c1
IC50 [1]: 330 nM | IC50 (Blood): 240 nM

O=C(O)c1ccc(OCCc2c(CCNS(=O)(=O)CCn3ccnc3)n(C(c3ccccc3)c3ccccc3)c3ccc(Cl)cc23)cc1
IC50 (Blood): 5800 nM

O=C(O)c1ccc(OCCc2c(CCNS(=O)(=O)CCN3CCNC3=S)n(C(c3ccccc3)c3ccccc3)c3ccc(Cl)cc23)cc1
IC50 [1]: 750 nM | IC50 (Blood): 5000 nM

O=C(O)c1ccc(OCCc2c(CCNS(=O)(=O)CSc3c(Cl)cccc3Cl)n(C(c3ccccc3)c3ccccc3)c3ccc(Cl)cc23)cc1
IC50 [1]: 600 nM | IC50 (Blood): 160 nM

O=C(O)c1ccc(OCCc2c(CCNS(=O)(=O)CCN3CCN(c4ccccn4)CC3)n(C(c3ccccc3)c3ccccc3)c3ccc(Cl)cc23)cc1
IC50 [1]: 290 nM | IC50 (Blood): 210 nM

CC(=O)N1C(C)CN(CCS(=O)(=O)NCCc2c(CCOc3ccc(C(=O)O)cc3)c3cc(Cl)ccc3n2C(c2ccccc2)c2ccccc2)CC1C (stereo unspecified)
IC50 [1]: 270 nM | IC50 (Blood): 1200 nM

O=C(O)c1ccc(OCCc2c(CCNS(=O)(=O)CCN3CCCC3)n(C(c3ccccc3)c3ccccc3)c3ccc(Cl)cc23)cc1
IC50 [1]: 350 nM | IC50 (Blood): 330 nM

O=C(O)c1ccc(OCCc2c(CCNS(=O)(=O)CSc3ccc(F)c(Cl)c3)n(C(c3ccccc3)c3ccccc3)c3ccc(Cl)cc23)cc1
IC50 [1]: 170 nM | IC50 (Blood): 70 nM

O=C(O)c1ccc(OCCc2c(CCNS(=O)(=O)Cc3ccc(Cl)c(Cl)c3)n(C(c3ccccc3)c3ccccc3)c3ccc(Cl)cc23)cc1 [ECOPLADIB]
IC50 (Blood): 110 nM

Cc1cccc(C)c1CS(=O)(=O)NCCc1c(CCCc2ccc(C(=O)O)cc2)c2cc(Cl)ccc2n1C(c1ccccc1)c1ccccc1
IC50 [1]: 10 nM | IC50 (Blood): 30 nM

O=C(O)c1ccc(OCCc2c(CCNS(=O)(=O)CCN3CCSC3)n(C(c3ccccc3)c3ccccc3)c3ccc(Cl)cc23)cc1
IC50 (Blood): 320 nM

O=C(O)c1ccc(OCCc2c(CCNS(=O)(=O)CCc3ccccc3)n(C(c3ccccc3)c3ccccc3)c3ccc(Cl)cc23)cc1
IC50 [1]: 500 nM | IC50 (Blood): 630 nM

O=C(O)c1ccc(OCCc2c(CCNS(=O)(=O)Cc3ccccc3)n(C(c3ccccc3)c3ccccc3)c3ccc(Cl)cc23)cc1
IC50 (Blood): 120 nM

O=C(O)c1ccc(OCCc2c(CCNS(=O)(=O)CSc3ccc(Cl)cc3Cl)n(C(c3ccccc3)c3ccccc3)c3ccc(Cl)cc23)cc1
IC50 [1]: 300 nM | IC50 (Blood): 80 nM

CC(=O)N1CCN(Cc2ccccc2CS(=O)(=O)NCCc2c(CCCc3ccc(C(=O)O)cc3)c3cc(Cl)ccc3n2C(c2ccccc2)c2ccccc2)CC1
IC50 [1]: 6 nM | IC50 (Blood): 34 nM

CC1CCCC(C)N1CCS(=O)(=O)NCCc1c(CCCc2ccc(C(=O)O)cc2)c2cc(Cl)ccc2n1C(c1ccccc1)c1ccccc1 (stereo unspecified)
IC50 (Blood): 50 nM

CC1C(=O)NCCN1CCS(=O)(=O)NCCc1c(CCOc2ccc(C(=O)O)cc2)c2cc(Cl)ccc2n1C(c1ccccc1)c1ccccc1 (stereo unspecified)
IC50 (Blood): 480 nM

COc1ccccc1S(=O)(=O)NCCc1c(CCCc2ccc(C(=O)O)cc2)c2cc(Cl)ccc2n1C(c1ccccc1)c1ccccc1
IC50 [1]: 100 nM | IC50 (Blood): 200 nM

CC1CN(CCS(=O)(=O)NCCc2c(CCOc3ccc(C(=O)O)cc3)c3cc(Cl)ccc3n2C(c2ccccc2)c2ccccc2)CC(C)N1 (stereo unspecified)
IC50 (Blood): > 10000 nM

O=C(O)c1ccc(CCCc2c(CCNS(=O)(=O)Cc3ccccc3CO)n(C(c3ccccc3)c3ccccc3)c3ccc(Cl)cc23)cc1
IC50 (Blood): 28 nM

O=C(O)c1ccc(OCCc2c(CCNS(=O)(=O)CCn3cccn3)n(C(c3ccccc3)c3ccccc3)c3ccc(Cl)cc23)cc1
IC50 (Blood): 540 nM

CC(=O)N1CCN(CCS(=O)(=O)NCCc2c(CCOc3ccc(C(=O)O)cc3)c3cc(Cl)ccc3n2C(c2ccccc2)c2ccccc2)CC1
IC50 (Blood): 240 nM

CN(C)C1CCN(CCS(=O)(=O)NCCc2c(CCOc3ccc(C(=O)O)cc3)c3cc(Cl)ccc3n2C(c2ccccc2)c2ccccc2)C1 (stereo unspecified)
IC50 (Blood): > 1250 nM

O=C(O)c1ccc(CCCc2c(CCNS(=O)(=O)Cc3ccccc3CN3CCOCC3)n(C(c3ccccc3)c3ccccc3)c3ccc(Cl)cc23)cc1
IC50 (Blood): 20 nM
